Reference: the RNAGym collection of RNA variant scans (doi:10.1126/science.aae0568)
This sample holds only a part of the variants without activity.

B1: tRNA (parent)
chain: GUUCCGUUGGCGUAAUGGUAACGCGUCUCCCUCCUAAGGAGAAGACUGCGGGUUCGAGUCCCGUACGGAACG

Variants of: B1
Experiment: yeast fitness relative to wild type (ratio to wild type); higher = fitter; tRNA-Arg(CCU), competitive growth, 37 C, YPD
How it was run: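 Changes in genotype frequencies gave Darwinian fitness relative to wild type. Frequencies were read by 100-nucleotide paired-end sequencing of gene amplicons before and after pooled Saccharomyces cerevisiae strains, carrying tRNA-Arg(CCU) gene variants at the native locus, were competed in YPD at 37°C for 24 hours in six replicates. A genotype was kept only with ≥ 100 starting reads, and estimates < 0.5 were set to 0.5.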

First: GUUCCGUUGGCGUAAUGGUAACGGGUCUCCCUCCUAAGGAGAAGACUGCGGGUUCGAGUCCCGAACGGACCG [C24G U64A A70C]
Second: GUUCCGUUGGCGUAAUGGUAACGGGUCUCCCUCCUAAGGAGAAGACUGCAGGUUCGAGUCCCGUACGGAACG [C24G G50A]
The yeast fitness of the first is lower: no more than 0.5 for the first, 0.616 for the second.

First: GUUCCGUUGGCGUAAUGGUAACGGGUCUCCCUCCUAAGGAGAAGACUGCCGGUUCGAGUCCCGUACGGAACG [C24G G50C]
Second: GUUCCGUUGGCGUAAUGGUAACGGGUCUCCCUCCUAAGGAGAAGACUGCGGGUUCGAGGCCCGUUCGGAACG [C24G U59G A65U]
The yeast fitness of the first is lower: 0.543 for the first, 0.659 for the second.

First: GUUCCGUUGGCGUAAUGGUAACGGGUCUCCCUCCUAAGGAGAAGACUGCGGCUUCGAGUCCCGUACGGAACG [C24G G52C]
Second: GUUCCGUUGGCGUAAUGGUAACGGGUCUCCCUCCUAAGGAGAAGACUGCGGAUUCGAGUCCCGUACGGAACG [C24G G52A]
The yeast fitness of the first is lower: no more than 0.5 for the first, 0.566 for the second.

First: GUUCCGUUGGCGUAAUGGUAACGGGUCUCCCUCCUAAGGAGAAAACUGCGGGUUCGAGUCCCGUACGGAACG [C24G G44A]
Second: GUUCCGUUGGCGUAAUGGUAACGGGUCUCCCUCCUAAGGAGAACACUGCGGGUUCGAGUCCCGUACGGAACG [C24G G44C]
The yeast fitness of the first is lower: 0.568 for the first, 0.66 for the second.

First: GUUCCGUUGGCGUAAUGGUAACGGCUCUCCCUCCAAAGGAGAAGACUGCGGAUUCGAGUCCCGUACGGAACG [C24G G25C U35A G52A]
Second: GUUCCGUUGGCGUAAUGGUAACGUGUCUCCCUCCUGAGGAGAAGACUGCGGGUUCGACUCCCGUAGGAAACG [C24U A36G G58C C66G G68A]
The yeast fitness of the first is lower: no more than 0.5 for the first, 0.569 for the second.

Compared with GUUCCGUUGGCGUAAUGGUAACGGGCCUCCCUCCUAAGGAGAAGACUGCGGGUUCGAGUCCCGUACGGAACG [C24G U26C], GUUCCGUUGGCGUAAUGGUAACGGGUCUCCCUCCUAAGCAGAAGACUGCGGGUUCGAGUUCCGUUCGGAACG [C24G G39C C60U A65U] is lower in yeast fitness: 0.688 for the first, no more than 0.5 for the second.

GUUCCGUUGGCGUAAUGGUAACGGGACUCCCUCCUAAGGAGAAGACUGCGGGUUCGAGUCCCGUCCGGAACG [C24G U26A A65C] and GUUCCGUUGGCGUAAUGGUAACGGGUCUCCCUCCUAAGGAGAAGACUGCAGGUUGGAGUCCCGUACGGAACG [C24G G50A C55G] cannot be ordered by yeast fitness: no more than 0.5 for the first, no more than 0.5 for the second.

GUUCCGUUGGCGUAAUGGUAACGGGUCCCCCUCCUAAGGAGAUGACUGCGGGUUCGAGUACCGUACGGAACG [C24G U28C A43U C60A] and GUUCCGUUGGCGUAAUGGUAACGGGUCGCCCUUCUAAGGAGUAGACUGCAGGUUCGAGUCCCGUACGGAUCG [C24G U28G C33U A42U G50A A70U] cannot be ordered by yeast fitness: no more than 0.5 for the first, no more than 0.5 for the second.

Compared with GUUCCGUUGGCGUAAUGGUAACGGGUCCCCGUCCUAAGGAGAAGACUGCGGGUUCGAGUCCCGUAUGGAACG [C24G U28C C31G C66U], GUUCCGUUGGCGUAAUGGUAACGGAUCUCCCUCCUAAGGAGAAGACUGCGGGUUCGAGUCCCGUACGGAACG [C24G G25A] is higher in yeast fitness: no more than 0.5 for the first, 0.852 for the second.

First: GUUCCGUUGGCGUAAUGGUAACGUGUCUCCCUCCUGAGGAGAAGACAGCGGGUUCGAGUCCCGUACGGAACG [C24U A36G U47A]
Second: GUUCCGUUGGCGUAAUGGUAACGGGUCUCCCUCCUAAGGAGAAGACUGCGGGUUCGAGUCCCAUACGGAACG [C24G G63A]
The yeast fitness of the first is lower: 0.529 for the first, 0.554 for the second.

First: GUUCCGUUGGCGUAAUGGUAACGUGUCUCCCUCCUGAGGAGAAGACUGCGGGUUCGAGUCCCGAACGGAACG [C24U A36G U64A]
Second: GUUCCGUUGGCGUAAUGGUAACGGGUCUCCCUCCUAACGAGAAGACUGCGGGUUCGAGUCCCGUCCGGAACG [C24G G38C A65C]
The yeast fitness of the first is higher: 0.595 for the first, 0.513 for the second.

Compared with GUUCCGUUGGCGUAAUGGUAACGGGACUCCCUUCUAAGGAGAAGACUGCGGGUACGAGUCCCGUACGGAACG [C24G U26A C33U U54A], GUUCCGUUGGCGUAAUGGUAACGGGUCUCCCUCCUAAGGAGAAGACUGCGGGGUCGAGUCCCGUACGGAACG [C24G U53G] is lower in yeast fitness: 0.609 for the first, no more than 0.5 for the second.

GUUCCGUUGGCGUAAUGGUAACGGGUCUCCCUCCUAAGGAGAAGACUGCGGGUUCGAGUCCCGUAUGGCACG [C24G C66U A69C] and GUUCCGUUGGCGUAAUGGUAACGGGUCUCCCUCCUAAGGAGAAGACUGCGGGUUCGACUCCUGUACGGAACG [C24G G58C C62U] cannot be ordered by yeast fitness: no more than 0.5 for the first, no more than 0.5 for the second.

Compared with GUUCCGUUGGCGUAAUGGUAACGUGUCUCCCUCCUACGGAGAAGACUGCCGGUUCGAGUCCCGUACGGAACG [C24U A37C G50C], GUUCCGUUGGCGUAAUGGUAACGGCUCUCCCUCCUAAGGAGAAGACUGCGGGUUCGAGUCCCGUAAGGAACG [C24G G25C C66A] is lower in yeast fitness: 0.547 for the first, no more than 0.5 for the second.

Compared with GUUCCGUUGGCGUAAUGGUAACGGGUCUCCCUCCUAAGGAGAAGACUGCGGGUUCGAGUCGCGUACGGAACG [C24G C61G], GUUCCGUUGGCGUAAUGGUAACGGGUCUCCCUCCUAACGAGAAGACUGCGGGUUCGAGUCCAGUACGGAACG [C24G G38C C62A] is higher in yeast fitness: 0.537 for the first, 0.852 for the second.

Compared with GUUCCGUUGGCGUAAUGGUAACGUGUCUCCCUCCUCAGGAGAAGUCUGCGGGUUCGAGUCCCGUACGGAACG [C24U A36C A45U], GUUCCGUUGGCGUAAUGGUAACGGGUCUCCCUCCUAAGGAAAAGAUUGCGGGUUCGAGUCCCGUGCGGAACG [C24G G41A C46U A65G] is lower in yeast fitness: 0.513 for the first, no more than 0.5 for the second.

Compared with GUUCCGUUGGCGUAAUGGUAACGUGUCUCCCUCCUUAGGAGAGGACUGCGGGUUCGAGUCCCGUACGGAACG [C24U A36U A43G], GUUCCGUUGGCGUAAUGGUAACGGAUCUCCCUCCUAAGGAGAAGGCUGCGGGUUCGAGUACCGUACGGAACG [C24G G25A A45G C60A] is lower in yeast fitness: 0.509 for the first, no more than 0.5 for the second.

GUUCCGUUGGCGUAAUGGUAACGGCUCUCGCCCCUAAGGAGAAGACUGCGGGUUCGAGUCCCGUACCGAACG [C24G G25C C30G U32C G67C] and GUUCCGUUGGCGUAAUGGUAACGGGUCUCCCGCCUGAGGAGAAGACUGCGGGUUCGAGUACCGUUCGGAACG [C24G U32G A36G C60A A65U] cannot be ordered by yeast fitness: no more than 0.5 for the first, no more than 0.5 for the second.

In the case of GUUCCGUUGGCGUAAUGGUAACGGGUCGGCCUCCGAAGGAGAAGACAGCGGGUUCGAGUCCCGUACGGAACG [C24G U28G C29G U35G U47A], the yeast fitness is reported as 0.606.
